From ChEMBL document CHEMBL1127051, “Vanilloids. 1. Analogs of capsaicin with antinociceptive and antiinflammatory activity” (J Med Chem, 1993)

What was measured:
[1] = tested on: Rattus norvegicus; test: Percentage analgesia by rat hot plate test after oral administration at 300 mg/kg.; format: functional
Method in brief: (§1)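 Rats fasted 18 h, prescreened on a 55 ± 0.5 °C hot plate (latency <12 s, else lowest <30 s) to set the 0 h value. Groups of 8 dosed orally in sesame oil (1 mL/200 g); latency read at 1.5, 3, 5 h (24 h if persisting). %analgesia = [(LT(t) − LT(0))/(60 − LT(0))]×100, taken at the time of maximal latency.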

[2] = tested on: Mus musculus; test: Latency time measured by mouse hot plate test after subcutaneous administration at 200 mg/kg; format: functional; parameters: unit: s
Method in brief: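 Male CF-1 mice, 8 per group, given test agent sc in 0.2 mL ethanol/Tween-80/saline (10/10/80); dose 0.68 mmol (200 mg/kg for capsaicin). Placed on copper surface held at 55 ± 0.5 °C. Paw-response latency (s) reported as group mean ± SD; pretest latency ~5 s.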

[3] = tested on: Mus musculus; test: Percentage inhibition in mouse by using Croton oil-inflamed mouse ear test (topical dosing).; format: functional; parameters: concentration or dose not given beside the values
Method in brief: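 Male Cox ICR mice (25–35 g), 10 per group. Left ear given 25 μL of 1% compound in ethanol, repeated ~17 h later; 1 h after that, both ears given 25 μL 2% croton oil. After 4 h, 5 mm ear punches weighed. % inhibition = [(C − T1)/C]×100, using left-minus-right weight differences versus vehicle controls.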

[4] = tested on: Rattus norvegicus; test: Percentage analgesia by using rat hot plate test after oral administration at 150 mg/kg; format: functional; method in brief: as §1
[5] = species on record: Mus musculus; test: Ratio of the number of responders to the number of animals tested; 4/8; format: functional
[6] = Acute toxicity after intraperitoneal dose at 50 mg/kg in mice; format: organism-based; parameters: dose 50 mg/kg, route intraperitoneal; settings: mouse, in vivo, ip, read-out: Lethality
Method in brief: (§2)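 Single intraperitoneal dose at the listed mg/kg; acute toxicity scored as % lethality = number of deaths / number of animals dosed, 7–10 animals per group.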

[7] = species on record: Mus musculus; test: Ratio of the number of responders to the number of animals tested; 6/8; format: functional
[8] = Acute toxicity after intraperitoneal dose at 15 mg/kg in mice; format: organism-based; parameters: dose 15 mg/kg, route intraperitoneal; settings: mouse, in vivo, ip, read-out: Lethality; method in brief: as §2
[9] = Acute toxicity after intraperitoneal dose at 100 mg/kg in mice; format: organism-based; parameters: dose 100 mg/kg, route intraperitoneal; settings: mouse, in vivo, ip, read-out: Lethality; method in brief: as §2
[10] = species on record: Mus musculus; test: Ratio of the number of responders to the number of animals tested; 2/8; format: functional
[11] = (§3) Acute toxicity after intraperitoneal dose at 200 mg/kg in mice; format: organism-based; parameters: dose 200 mg/kg, route intraperitoneal; settings: mouse, in vivo, ip, read-out: Lethality; method in brief: as §2
[12] = species on record: Mus musculus; test: Ratio of the number of responders to the number of animals tested; 0/8; format: functional
[13] = species on record: Mus musculus; test: Ratio of the number of responders to the number of animals tested; 8/8; format: functional
[14] = species on record: Mus musculus; test: Ratio of the number of responders to the number of animals tested; 7/8; format: functional
[15] = tested on: Mus musculus; test: as §3; format: functional; method in brief: as §2
[16] = Acute toxicity after intraperitoneal dose at 400 mg/kg in mice; format: organism-based; parameters: dose 400 mg/kg, route intraperitoneal; settings: mouse, in vivo, ip, read-out: Lethality; method in brief: as §2
[17] = Acute toxicity after intraperitoneal dose at 8 mg/kg in mice; format: organism-based; parameters: dose 8 mg/kg, route intraperitoneal; settings: mouse, in vivo, ip, read-out: Lethality; method in brief: as §2
[18] = species on record: Mus musculus; test: Ratio of the number of responders to the number of animals tested; 6/7; format: functional
Method in brief: (§4)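 Male CF-1 mice, 8 per group, dosed sc in 0.2 mL ethanol/Tween-80/saline (10/10/80). Latency read on a copper hot plate held at 55 ± 0.5 °C, with a pretest latency of about 5 s; reported as mean latency (s) ± SD. A responder is an animal whose latency exceeds the vehicle-control mean plus 2 SD; response = responders/animals tested.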

[19] = tested on: Mus musculus; test: Latency time measured by mouse hot plate test after subcutaneous administration at 40 mg/kg; format: functional; method in brief: as §4

CCCCCC/C=C\CCCCCCCCNC(=O)Cc1ccc(O)c(OC)c1
Analgesia [1]: 88%

CCCCCCCC/C=C\CCCCCCCNC(=O)Cc1ccc(O)c(OC)c1
Analgesia [1]: 66%

CCCC/C=C\CCCCCCCCNC(=O)Cc1ccc(O)c(OC)c1
Analgesia [1]: 74%

CCCCCCNC(=O)Cc1ccc(O)c(OC)c1
Latency [2]: 40.7
Inhibition [3]: -5.8%

CCCCC/C=C\C/C=C\CCCCCCCCNC(=O)Cc1ccc(O)c(OC)c1
Analgesia [1]: 89%

CCCCCCCC/C=C/CCCCCCCCNC(=O)Cc1ccc(O)c(OC)c1
Analgesia [1]: 95%

CCCCCC/C=C\CCCCCCCCCCNC(=O)Cc1ccc(O)c(OC)c1
Analgesia [4]: 62%

CCCCCC(=O)NCc1ccc(O)c(OC)c1
Response [5]: 4
Latency [2]: 16.8
mortality [6]: 60%
Inhibition [3]: 33.6%

CCCCCCC(=O)NCc1ccc(O)c(OC)c1
Latency [2]: 29.8
mortality [6]: 85%
Inhibition [3]: 33.7%
Response [7]: 6

CCCCCCCNC(=O)Cc1ccc(O)c(OC)c1
Latency [2]: 41.1
Inhibition [3]: 69.4%
mortality [8]: 100%

CCCCCCCCCC(C)CCCCCCCC(=O)NCc1ccc(O)c(OC)c1 (stereo not drawn)
Response [5]: 4
Latency [2]: 26.9
mortality [9]: 40%
Inhibition [3]: 88.3%

CCCCCCCCCC/C=C/CCCCCC(=O)NCc1ccc(O)c(OC)c1
Analgesia [1]: 27%
Latency [2]: 11.5
Response [10]: 2
Inhibition [3]: 26.7%
mortality [11]: 60%

COc1cc(CNC(=O)CCCCc2ccccc2)ccc1O
Latency [2]: 12.2
mortality [6]: 90%
Inhibition [3]: 56.4%

CCCCCCC/C=C\CCCCCCCCCC(=O)NCc1ccc(O)c(OC)c1
Analgesia [1]: 43%
Latency [2]: 35.7
Inhibition [3]: 76.9%
mortality [11]: 40%

C=C(CCCCCCCCC)CCCCCCCC(=O)NCc1ccc(O)c(OC)c1
Analgesia [1]: 67%
Latency [2]: >22.8
Response [10]: 2
Inhibition [3]: 96.2%
mortality [11]: 60%

CCCCCCCCCCCCCC/C=C\CC(=O)NCc1ccc(O)c(OC)c1
Latency [2]: 7.5
Response [12]: 0

CCCCC/C=C\CCCCCCCCCCC(=O)NCc1ccc(O)c(OC)c1
Response [13]: 8
Latency [2]: >39.9
Inhibition [3]: 60%
mortality [11]: 30%

CCCCC/C=C\CCCCCCCCC(=O)NCc1ccc(O)c(OC)c1
Latency [2]: >48.8
Response [14]: 7
Inhibition [3]: 79.3%
mortality [11]: 10%

CCCCCCC/C=C\CCCCCCCCCCCCC(=O)NCc1ccc(O)c(OC)c1
Inhibition [3]: 29%
mortality [11]: 0%

CCCCCCCCCC(=O)CCCCCCCC(=O)NCc1ccc(O)c(OC)c1
Latency [2]: 11.2

CCCCCCCC[C@H]1O[C@@H]1CCCCCCCC(=O)NCc1ccc(O)c(OC)c1
Lethality [15]: 60%
Latency [2]: 10.7
Inhibition [3]: 26%

CCCCCCC/C=C\CCCCCCCCC(=O)NCc1ccc(O)c(OC)c1
Analgesia [1]: 69%
Latency [2]: >38.5
Response [14]: 7
mortality [16]: 30%
Inhibition [3]: 81.7%

COc1cc(CNC(=O)CCCc2ccccc2)ccc1O
Latency [2]: 5.6
mortality [6]: 75%
Inhibition [3]: 40.9%

CCCCCCCCC(=O)NCc1ccc(O)c(OC)c1 [NONIVAMIDE]
Analgesia [1]: 17%
Response [13]: 8
Latency [2]: >31.2
mortality [17]: 50%
Inhibition [3]: 72.3%

COc1cc(CNC(=O)CCCC/C=C\C(C)C)ccc1O [ZUCAPSAICIN]
Analgesia [1]: 0%
Response [18]: 6
Latency [19]: >39.9
Inhibition [3]: 79.5%
